Measured values reported in ChEMBL document CHEMBL4038350 (J Med Chem, 2017).
Non-standard residues stand in square brackets, D forms with d. Residues, ends and D or L forms follow the SMILES beside them.

Columns and labels:
Assay type in all cases: functional, cell-based
Melanocortin receptor 4 [1] = biological target: T1, Melanocortin receptor 4 (Mus musculus, UniProt P56450); experiment: Agonist activity at mouse melanocortin receptor 4 expressed in HEK293 cells assessed as increase in cAMP accumulation after 2 hrs by AlphaScreen assay
[2] = biological target: Melanocyte-stimulating hormone receptor (Mus musculus, UniProt Q01727); experiment: Agonist activity at mouse melanocortin receptor 1 expressed in HEK293 cells assessed as increase in cAMP accumulation after 2 hrs by AlphaScreen assay
Procedure, shortened: (§1)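 Donor beads and biotin-cAMP in lysis buffer followed for 2 h. The AlphaScreen signal was read. EC50 came from nonlinear least-squares fits, duplicates, at least three independent experiments.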

Melanocortin receptor 4 [3] = biological target: T1, Melanocortin receptor 4; experiment: Antagonist activity at mouse melanocortin receptor 4 expressed in HEK293 cells assessed as inhibition of NDP-MSH-induced cAMP accumulation after 2 hrs by AlphaScreen assay; conditions: read-out: pA2 (converted)
[4] = biological target: Melanocortin receptor 5 (Mus musculus) (UniProt P41149); experiment: Inverse agonist activity at mouse melanocortin receptor 5 expressed in HEK293 cells assessed as decrease in cAMP accumulation at 100 uM after 2 hrs by AlphaScreen assay relative to control; set-up: scale not given: the % may be the effect or the level left
Procedure, shortened: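 Each replicate was normalized to its own signal at 10−10 M (basal). Where no plateau appeared, inverse agonism was reported as percent decrease from basal at 100 μM. Values are from three independent experiments.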

Melanocortin receptor 3 [5] = biological target: T2, Melanocortin receptor 3 (Mus musculus, UniProt P33033); experiment: Agonist activity at mouse melanocortin receptor 3 expressed in HEK293 cells assessed as increase in cAMP accumulation after 2 hrs by AlphaScreen assay
Melanocortin receptor 3 [6] = biological target: T2, Melanocortin receptor 3; experiment: Antagonist activity at mouse melanocortin receptor 3 expressed in HEK293 cells assessed as inhibition of NDP-MSH-induced cAMP accumulation after 2 hrs by AlphaScreen assay; conditions: read-out: pA2 (converted)
[7] = biological target: Melanocortin receptor 3 (Mus musculus) (UniProt P33033); experiment: Agonist activity at mouse melanocortin receptor 3 expressed in HEK293 cells assessed as increase in cAMP accumulation at 100 uM after 2 hrs by AlphaScreen assay relative to control
Procedure, shortened: (§2)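 Cyclic peptides were dissolved in DMSO. Receptor-expressing HEK293 cells in IBMX-containing stimulation buffer (pH 7.4) were stimulated for 2 h at room temperature. cAMP was then detected by competitive AlphaScreen after a 2 h lysis/bead step. […] Values come from at least three independent experiments.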

[8] = biological target: Melanocyte-stimulating hormone receptor (Mus musculus) (UniProt Q01727); experiment: Agonist activity at mouse melanocortin receptor 1 expressed in HEK293 cells assessed as increase in cAMP accumulation at 100 uM after 2 hrs by AlphaScreen assay relative to control; procedure, shortened: as §2
[9] = biological target: Melanocortin receptor 4 (Mus musculus) (UniProt P56450); experiment: Agonist activity at mouse melanocortin receptor 4 expressed in HEK293 cells assessed as increase in cAMP accumulation at 100 uM after 2 hrs by AlphaScreen assay; procedure, shortened: as §2
[10] = biological target: Melanocortin receptor 5 (Mus musculus) (UniProt P41149); experiment: Inverse agonist activity at mouse melanocortin receptor 5 expressed in HEK293 cells assessed as decrease in cAMP accumulation at 150 nM after 2 hrs by AlphaScreen assay relative to control; set-up: scale not given: the % may be the effect or the level left
Procedure, shortened: (§3)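 In mouse MC5R-HEK293 cells, cAMP was measured by AlphaScreen after 2 h peptide exposure (10−4 to 10−13 M) at room temperature. Each replicate was normalized to its signal at 10−10 M. For sigmoidal curves, percent inverse agonism was the change from basal to the high-concentration plateau. Apparent potency was taken as the curve inflection point. Three independent experiments were run.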

Melanocortin receptor 5 = Melanocortin receptor 5 (Mus musculus, UniProt P41149); experiment: Agonist activity at mouse melanocortin receptor 5 expressed in HEK293 cells assessed as increase in cAMP accumulation after 2 hrs by AlphaScreen assay; procedure, shortened: as §1
[11] = biological target: Melanocortin receptor 5 (Mus musculus) (UniProt P41149); experiment: Agonist activity at mouse melanocortin receptor 5 expressed in HEK293 cells assessed as increase in cAMP accumulation at 100 uM after 2 hrs by AlphaScreen assay relative to control; procedure, shortened: as §2
[12] = biological target: Melanocortin receptor 5 (Mus musculus) (UniProt P41149); experiment: Inverse agonist activity at mouse melanocortin receptor 5 expressed in HEK293 cells assessed as decrease in cAMP accumulation at 110 nM after 2 hrs by AlphaScreen assay relative to control; set-up: scale not given: the % may be the effect or the level left; procedure, shortened: as §3
[13] = biological target: Melanocortin receptor 5 (Mus musculus) (UniProt P41149); experiment: Inverse agonist activity at mouse melanocortin receptor 5 expressed in HEK293 cells assessed as decrease in cAMP accumulation at 10 nM after 2 hrs by AlphaScreen assay relative to control; set-up: scale not given: the % may be the effect or the level left; procedure, shortened: as §3
[14] = biological target: Melanocortin receptor 5 (Mus musculus) (UniProt P41149); experiment: Inverse agonist activity at mouse melanocortin receptor 5 expressed in HEK293 cells assessed as decrease in cAMP accumulation at 700 nM after 2 hrs by AlphaScreen assay relative to control; set-up: scale not given: the % may be the effect or the level left; procedure, shortened: as §3
[15] = biological target: Melanocortin receptor 5 (Mus musculus) (UniProt P41149); experiment: Inverse agonist activity at mouse melanocortin receptor 5 expressed in HEK293 cells assessed as decrease in cAMP accumulation at 510 nM after 2 hrs by AlphaScreen assay relative to control; set-up: scale not given: the % may be the effect or the level left; procedure, shortened: as §3

Chain of Melanocyte-stimulating hormone receptor (Mus musculus) (Q01727 whole entry, looked up): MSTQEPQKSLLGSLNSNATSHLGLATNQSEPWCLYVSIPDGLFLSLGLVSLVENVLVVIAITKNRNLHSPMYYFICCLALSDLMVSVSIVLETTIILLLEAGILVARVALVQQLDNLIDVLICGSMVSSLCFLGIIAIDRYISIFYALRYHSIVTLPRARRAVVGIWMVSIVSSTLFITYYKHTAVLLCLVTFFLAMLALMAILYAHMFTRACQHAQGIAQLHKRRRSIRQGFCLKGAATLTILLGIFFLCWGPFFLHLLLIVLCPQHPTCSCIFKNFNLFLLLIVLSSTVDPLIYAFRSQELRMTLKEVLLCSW
Chain of Melanocyte-stimulating hormone receptor (Q01727 whole entry): as the sequence (Q01727 whole entry, looked up) above
Chain of Melanocortin receptor 4 (Mus musculus) (P56450 whole entry): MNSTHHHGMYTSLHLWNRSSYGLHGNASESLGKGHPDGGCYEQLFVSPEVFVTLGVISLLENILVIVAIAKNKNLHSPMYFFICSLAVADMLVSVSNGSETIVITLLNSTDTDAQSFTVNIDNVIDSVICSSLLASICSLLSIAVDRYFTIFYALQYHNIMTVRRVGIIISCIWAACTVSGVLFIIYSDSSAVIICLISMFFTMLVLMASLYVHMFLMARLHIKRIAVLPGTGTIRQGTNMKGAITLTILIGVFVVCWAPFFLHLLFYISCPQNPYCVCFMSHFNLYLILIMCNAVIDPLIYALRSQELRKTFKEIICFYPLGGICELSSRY
T1 sequence (P56450 whole entry): as above
Chain of Melanocortin receptor 5 (Mus musculus) (P41149 whole entry): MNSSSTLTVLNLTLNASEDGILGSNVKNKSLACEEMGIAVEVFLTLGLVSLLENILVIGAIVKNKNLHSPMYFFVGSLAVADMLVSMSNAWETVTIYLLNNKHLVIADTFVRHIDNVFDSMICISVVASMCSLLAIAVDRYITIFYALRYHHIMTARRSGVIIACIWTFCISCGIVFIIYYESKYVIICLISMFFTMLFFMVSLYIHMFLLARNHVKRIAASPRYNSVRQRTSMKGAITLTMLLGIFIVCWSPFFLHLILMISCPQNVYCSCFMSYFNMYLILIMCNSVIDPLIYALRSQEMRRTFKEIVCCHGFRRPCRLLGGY
Chain of Melanocortin receptor 5 (P41149 whole entry): as above
Chain of Melanocortin receptor 3 (Mus musculus) (P33033 whole entry): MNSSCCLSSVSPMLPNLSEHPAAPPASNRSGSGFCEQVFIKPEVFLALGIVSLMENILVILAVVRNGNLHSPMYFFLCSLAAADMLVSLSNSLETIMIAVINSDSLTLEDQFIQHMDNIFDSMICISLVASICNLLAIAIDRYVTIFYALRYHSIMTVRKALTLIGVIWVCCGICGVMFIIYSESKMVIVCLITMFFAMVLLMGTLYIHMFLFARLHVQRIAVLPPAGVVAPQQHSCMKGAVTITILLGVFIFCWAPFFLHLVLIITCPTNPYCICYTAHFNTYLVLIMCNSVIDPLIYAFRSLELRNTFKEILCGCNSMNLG
T2 sequence (P33033 whole entry): as above

SMILES | EC50 (Melanocortin receptor 4 [1]) [µM] | EC50 [2] [µM] | Kb (Melanocortin receptor 4 [3]) [µM] | Activity [4] [%] | EC50 (Melanocortin receptor 3 [5]) [µM] | Kb (Melanocortin receptor 3 [6]) [µM] | Activity [7] [%] | Activity [8] [%] | Activity [9] [%] | Activity [10] [%] | EC50 (Melanocortin receptor 5) [µM] | Activity [11] [%] | Activity [12] [%] | Activity [13] [%] | Activity [14] [%] | Activity [15] [%]
N=C(N)NCCC[C@@H]1NC(=O)[C@@H]2CCCN2C(=O)[C@H]2CCCN2C(=O)[C@H](Cc2ccccc2)NC(=O)[C@H](CO)NC(=O)[C@H](CC(N)=O)NC(=O)[C@H](Cc2ccccc2)NC(=O)[C@H](Cc2ccccc2)NC1=O (cyclo(RFFNSF[dP]P)) | > 100 | > 100 | 0.00631 | 30 | > 100 | 0.631 |  |  |  |  |  |  |  |  |  | 
C[C@@H]1NC(=O)[C@H](Cc2c[nH]c3ccccc23)NC(=O)[C@H](Cc2ccccc2)NC(=O)[C@H](Cc2ccccc2)NC(=O)[C@H](CCCNC(=N)N)NC(=O)[C@@H]2CCCN2C(=O)[C@H]2CCCN2C(=O)[C@H](Cc2ccccc2)NC1=O (cyclo(RFFWAF[dP]P)) |  |  | 0.155 |  |  | 2 | 40 | 80 | 50 | 20 |  |  |  |  |  | 
C[C@@H]1NC(=O)[C@H](Cc2ccccc2)NC(=O)[C@H](Cc2ccccc2)NC(=O)[C@H](Cc2ccccc2)NC(=O)[C@H](CCCNC(=N)N)NC(=O)[C@@H]2CCCN2C(=O)[C@H]2CCCN2C(=O)[C@H](Cc2ccccc2)NC1=O | > 100 | > 100 | 0.234 |  | > 100 | > 3.16 |  |  |  |  | > 100 |  |  |  |  | 
CC(C)C[C@@H]1NC(=O)[C@H](CC(N)=O)NC(=O)[C@H](Cc2ccccc2)NC(=O)[C@H](Cc2ccccc2)NC(=O)[C@H](CCCNC(=N)N)NC(=O)[C@@H]2CCCN2C(=O)[C@H]2CCCN2C(=O)[C@H](Cc2ccccc2)NC1=O |  |  | 0.661 |  |  | > 3.16 | 25 | 80 | 25 |  | > 100 |  |  |  |  | 
N=C(N)NCCC[C@@H]1NC(=O)[C@@H]2CCCN2C(=O)[C@H]2CCCN2C(=O)[C@H](Cc2ccccc2)NC(=O)[C@H](CCCCN)NC(=O)[C@H](CC(N)=O)NC(=O)[C@H](Cc2ccccc2)NC(=O)[C@H](Cc2ccccc2)NC1=O | > 100 |  | 0.776 |  |  | > 3.16 | 45 | 60 |  |  |  | 45 |  |  |  | 
C[C@@H]1NC(=O)[C@@H](CN)NC(=O)[C@H](Cc2ccccc2)NC(=O)[C@H](Cc2ccccc2)NC(=O)[C@H](CCCNC(=N)N)NC(=O)[C@@H]2CCCN2C(=O)[C@H]2CCCN2C(=O)[C@H](Cc2ccccc2)NC1=O |  | > 100 |  |  | > 100 | 0.2 |  |  |  |  |  |  | 10 |  |  | 
C[C@@H]1NC(=O)[C@H](Cc2c[nH]cn2)NC(=O)[C@H](Cc2ccccc2)NC(=O)[C@H](Cc2ccccc2)NC(=O)[C@H](CCCNC(=N)N)NC(=O)[C@@H]2CCCN2C(=O)[C@H]2CCCN2C(=O)[C@H](Cc2ccccc2)NC1=O | > 100 | > 100 |  |  | > 100 | 0.347 |  |  |  |  |  |  |  | 15 |  | 
N=C(N)NCCC[C@@H]1NC(=O)[C@@H]2CCCN2C(=O)[C@H]2CCCN2C(=O)[C@H](Cc2ccccc2)NC(=O)CNC(=O)[C@H](CC(N)=O)NC(=O)[C@H](Cc2ccccc2)NC(=O)[C@H](Cc2ccccc2)NC1=O (cyclo(RFFNGF[dP]P)) | > 100 | > 100 | 0.794 | 35 | > 100 | > 3.16 |  |  |  |  |  |  |  |  |  | 
C[C@@H]1NC(=O)[C@H](CCC(=O)O)NC(=O)[C@H](Cc2ccccc2)NC(=O)[C@H](Cc2ccccc2)NC(=O)[C@H](CCCNC(=N)N)NC(=O)[C@@H]2CCCN2C(=O)[C@H]2CCCN2C(=O)[C@H](Cc2ccccc2)NC1=O | > 100 | 20.5 | 0.1 |  | > 100 | > 3.16 |  |  |  |  |  |  |  |  | 10 | 
CCCC[C@@H]1NC(=O)[C@H](Cc2ccccc2)NC(=O)[C@H](Cc2ccccc2)NC(=O)[C@H](CCCNC(=N)N)NC(=O)[C@@H]2CCCN2C(=O)[C@H]2CCCN2C(=O)[C@H](Cc2ccccc2)NC(=O)[C@H](C)NC1=O | > 100 | > 100 | 0.126 |  | > 100 | > 3.16 |  |  |  |  | > 100 |  |  |  |  | 
C[C@@H]1NC(=O)[C@H](CC(N)=O)NC(=O)[C@H](Cc2ccccc2)NC(=O)[C@H](Cc2ccccc2)NC(=O)[C@H](CCCNC(=N)N)NC(=O)[C@@H]2CCCN2C(=O)[C@H]2CCCN2C(=O)[C@H](C)NC1=O (cyclo(RFFNAA[dP]P)) | > 100 | > 100 | 0.00692 | 25 | > 100 | 0.794 |  |  |  |  |  |  |  |  |  | 
C[C@@H]1NC(=O)[C@H](CC(=O)O)NC(=O)[C@H](Cc2ccccc2)NC(=O)[C@H](Cc2ccccc2)NC(=O)[C@H](CCCNC(=N)N)NC(=O)[C@@H]2CCCN2C(=O)[C@H]2CCCN2C(=O)[C@H](Cc2ccccc2)NC1=O | > 100 | > 100 | 0.162 | 25 | > 100 | > 3.16 |  |  |  |  |  |  |  |  |  | 
N=C(N)NCCC[C@@H]1NC(=O)[C@@H]2CCCN2C(=O)[C@H]2CCCN2C(=O)[C@H](Cc2ccccc2)NC(=O)[C@H](Cc2ccccc2)NC(=O)[C@H](CC(N)=O)NC(=O)[C@H](Cc2ccccc2)NC(=O)[C@H](Cc2ccccc2)NC1=O |  |  | 1.95 |  |  | 1.91 | 35 | 70 | 35 |  |  | 25 |  |  |  | 
CC(C)[C@@H]1NC(=O)[C@H](Cc2ccccc2)NC(=O)[C@H](Cc2ccccc2)NC(=O)[C@H](CCCNC(=N)N)NC(=O)[C@@H]2CCCN2C(=O)[C@H]2CCCN2C(=O)[C@H](Cc2ccccc2)NC(=O)[C@H](C)NC1=O | > 100 |  | 1.26 |  | > 100 | > 3.16 |  | 55 |  |  |  |  |  |  |  | 25
CC(C)C[C@@H]1NC(=O)[C@H](Cc2ccccc2)NC(=O)[C@H](Cc2ccccc2)NC(=O)[C@H](CCCNC(=N)N)NC(=O)[C@@H]2CCCN2C(=O)[C@H]2CCCN2C(=O)[C@H](Cc2ccccc2)NC(=O)[C@H](C)NC1=O (cyclo(RFFLAF[dP]P)) | > 100 | > 100 | 0.0457 |  | > 100 | 2 |  |  |  |  |  |  | 20 |  |  | 
N=C(N)NCCC[C@@H]1NC(=O)[C@@H]2CCCN2C(=O)[C@H]2CCCN2C(=O)[C@H](Cc2ccccc2)NC(=O)[C@H](CCC(=O)O)NC(=O)[C@H](CC(N)=O)NC(=O)[C@H](Cc2ccccc2)NC(=O)[C@H](Cc2ccccc2)NC1=O (cyclo(RFFNEF[dP]P)) | > 100 |  | > 3.16 |  | > 100 | > 3.16 |  | 60 |  |  | > 100 |  |  |  |  | 
CC[C@@H]1NC(=O)[C@H](Cc2ccccc2)NC(=O)[C@H](Cc2ccccc2)NC(=O)[C@H](CCCNC(=N)N)NC(=O)[C@@H]2CCCN2C(=O)[C@H]2CCCN2C(=O)[C@H](Cc2ccccc2)NC(=O)[C@H](C)NC1=O | > 100 | > 100 |  |  |  |  |  |  |  |  |  |  |  |  |  | 
N=C(N)NCCC[C@@H]1NC(=O)[C@@H]2CCCN2C(=O)[C@H]2CCCN2C(=O)[C@H](Cc2ccccc2)NC(=O)[C@H](CC(=O)O)NC(=O)[C@H](CC(N)=O)NC(=O)[C@H](Cc2ccccc2)NC(=O)[C@H](Cc2ccccc2)NC1=O (cyclo(RFFNDF[dP]P)) | > 100 |  | > 3.16 | 25 | > 100 | > 3.16 |  | 65 |  |  |  |  |  |  |  | 
